# Reference: ChEMBL document CHEMBL1144491, “Synthesis and characterization of styrylchromone derivatives as beta-amyloid imaging agents” (Bioorg Med Chem, 2007)
# Key:
# Spleen [1] = test: Biodistribution in ddY mouse spleen assessed as radioactivity at 0.5 uCi, iv after 10 mins; assay type: ADME, organism-based; details: in vivo
# In short: (§1)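 Normal mice given no-carrier-added 125I-labelled tracer (HPLC-purified) by intravenous injection, then sampled at 2, 10, 30 and 60 min. Radioactivity expressed as % injected dose per gram of tissue, and per whole organ for stomach. Values are mean (SD) of 3–5 animals per time point.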
# Pancreas [2] = test: Biodistribution in iv dosed ddY mouse pancreas assessed as radioactivity after 30 mins; assay type: ADME, organism-based; details: in vivo, 0.5 h; in short: as §1
# Liver [3] = test: Biodistribution in ddY mouse liver assessed as radioactivity at 0.5 uCi, iv after 60 mins; assay type: ADME, organism-based; details: in vivo, 1 h; in short: as §1
# Brain [4] = test: Biodistribution in ddY mouse brain assessed as radioactivity at 0.5 uCi, iv after 2 mins; assay type: ADME, organism-based; details: in vivo; in short: as §1
# Kidney [5] = test: Biodistribution in ddY mouse kidney assessed as radioactivity at 0.5 uCi, iv after 30 mins; assay type: ADME, organism-based; details: in vivo, 0.5 h; in short: as §1
# Blood [6] = test: Biodistribution in ddY mouse blood assessed as radioactivity at 0.5 uCi, iv after 60 mins; assay type: ADME, organism-based; details: in vivo, 1 h; in short: as §1
# Liver [7] = test: Biodistribution in ddY mouse liver assessed as radioactivity at 0.5 uCi, iv after 2 mins; assay type: ADME, organism-based; details: in vivo; in short: as §1
# Blood [8] = test: Biodistribution in ddY mouse blood assessed as radioactivity at 0.5 uCi, iv after30 mins; assay type: ADME, organism-based; details: in vivo, 0.5 h; in short: as §1
# Intestine [9] = test: Biodistribution in ddY mouse intestine assessed as radioactivity at 0.5 uCi, iv after 2 mins; assay type: ADME, organism-based; details: in vivo; in short: as §1
# Pancreas [10] = test: Biodistribution in ddY mouse pancreas assessed as radioactivity at 0.5 uCi, iv after 2 mins; assay type: ADME, organism-based; details: in vivo; in short: as §1
# Heart [11] = test: Biodistribution in ddY mouse heart assessed as radioactivity at 0.5 uCi, iv after 60 mins; assay type: ADME, organism-based; details: in vivo, 1 h; in short: as §1
# Liver [12] = test: Biodistribution in ddY mouse liver assessed as radioactivity at 0.5 uCi, iv after 30 mins; assay type: ADME, organism-based; details: in vivo, 0.5 h; in short: as §1
# Spleen [13] = test: Biodistribution in ddY mouse spleen assessed as radioactivity at 0.5 uCi, iv after 2 mins; assay type: ADME, organism-based; details: in vivo; in short: as §1
# Stomach [14] = test: Biodistribution in ddY mouse stomach assessed as radioactivity at 0.5 uCi, iv after 2 mins; assay type: ADME, organism-based; details: in vivo; in short: as §1
# Heart [15] = test: Biodistribution in ddY mouse heart assessed as radioactivity at 0.5 uCi, iv after 10 mins; assay type: ADME, organism-based; details: in vivo; in short: as §1
# Heart [16] = test: Biodistribution in ddY mouse heart assessed as radioactivity at 0.5 uCi, iv after 30 mins; assay type: ADME, organism-based; details: in vivo, 0.5 h; in short: as §1
# Intestine [17] = test: Biodistribution in ddY mouse intestine assessed as radioactivity at 0.5 uCi, iv after10 mins; assay type: ADME, organism-based; details: in vivo, 10 min; in short: as §1
# Blood [18] = test: Biodistribution in ddY mouse blood assessed as radioactivity at 0.5 uCi, iv after 10 mins; assay type: ADME, organism-based; details: in vivo; in short: as §1
# Kidney [19] = test: Biodistribution in ddY mouse kidney assessed as radioactivity at 0.5 uCi, iv after 60 mins; assay type: ADME, organism-based; details: in vivo, 1 h; in short: as §1
# [20] = Binding affinity at amyloid peptide plaques; design: species or system Homo sapiens
# In short: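 Saturation binding to synthetic Aβ(1–40) aggregates (57 nM final), pre-aggregated at 0.5 mg/mL in pH 7.4 10 mM sodium phosphate/1 mM EDTA, 37 °C, 42 h with shaking. Radioiodinated ligand 1–125 nM final (made by mixing with cold compound), in 10% ethanol, 3 h at room temperature. Filtered on GF/B, bound 125I gamma-counted. Nonspecific binding defined with 1 µM cold ligand. Kd by Scatchard analysis.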
# Intestine [21] = test: Biodistribution in ddY mouse intestine assessed as radioactivity at 0.5 uCi, iv after 60 mins; assay type: ADME, organism-based; details: in vivo, 1 h; in short: as §1
# Stomach [22] = test: Biodistribution in ddY mouse stomach assessed as radioactivity at 0.5 uCi, iv after 60 mins; assay type: ADME, organism-based; details: in vivo, 1 h; in short: as §1
# Heart [23] = test: Biodistribution in ddY mouse heart assessed as radioactivity at 0.5 uCi, iv after 2 mins; assay type: ADME, organism-based; details: in vivo; in short: as §1
# Brain [24] = test: Biodistribution in ddY mouse brain assessed as radioactivity at 0.5 uCi, iv after 60 mins; assay type: ADME, organism-based; details: in vivo; in short: as §1
# Kidney [25] = test: Biodistribution in ddY mouse kidney assessed as radioactivity at 0.5 uCi, iv after 10 mins; assay type: ADME, organism-based; details: in vivo; in short: as §1
# Stomach [26] = test: Biodistribution in ddY mouse stomach assessed as radioactivity at 0.5 uCi, iv after 30 mins; assay type: ADME, organism-based; details: in vivo, 0.5 h; in short: as §1
# Pancreas [27] = test: Biodistribution in ddY mouse pancreas assessed as radioactivity at 0.5 uCi, iv after 60 mins; assay type: ADME, organism-based; details: in vivo, 1 h; in short: as §1
# [28] = Partition coefficient, log P at pH 7.4; assay type: physicochemical; details: octanol/water
# In short: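 HPLC-purified radioiodinated tracer partitioned between 3 mL 1-octanol and 3 mL 0.1 M phosphate buffer pH 7.4. Vortexed 3 min at room temperature, then centrifuged 5 min. 0.5 mL samples from each layer well-counted. Ratio taken of octanol to buffer cpm/0.5 mL. Octanol layer re-partitioned until values were consistent. Done in triplicate and repeated three times.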
# Spleen [29] = test: Biodistribution in ddY mouse spleen assessed as radioactivity at 0.5 uCi, iv after 60 mins; assay type: ADME, organism-based; details: in vivo, 1 h; in short: as §1
# Intestine [30] = test: Biodistribution in ddY mouse intestine assessed as radioactivity at 0.5 uCi, iv after 30 mins; assay type: ADME, organism-based; details: in vivo, 0.5 h; in short: as §1
# Stomach [31] = test: Biodistribution in ddY mouse stomach assessed as radioactivity at 0.5 uCi, iv after10 mins; assay type: ADME, organism-based; details: in vivo, 10 min; in short: as §1
# Liver [32] = test: Biodistribution in ddY mouse liver assessed as radioactivity at 0.5 uCi, iv after 10 mins; assay type: ADME, organism-based; details: in vivo; in short: as §1
# Blood [33] = test: Biodistribution in ddY mouse blood assessed as radioactivity at 0.5 uCi, iv after 2 mins; assay type: ADME, organism-based; details: in vivo; in short: as §1
# Brain [34] = test: Biodistribution in ddY mouse brain assessed as radioactivity at 0.5 uCi, iv after 10 mins; assay type: ADME, organism-based; details: in vivo; in short: as §1
# Spleen [35] = test: Biodistribution in ddY mouse spleen assessed as radioactivity at 0.5 uCi, iv after 30 mins; assay type: ADME, organism-based; details: in vivo, 0.5 h; in short: as §1
# Brain [36] = test: Biodistribution in ddY mouse brain assessed as radioactivity at 0.5 uCi, iv after 30 mins; assay type: ADME, organism-based; details: in vivo, 0.5 h; in short: as §1
# Pancreas [37] = test: Biodistribution in ddY mouse pancreas assessed as radioactivity at 0.5 uCi, iv after 10 mins; assay type: ADME, organism-based; details: in vivo; in short: as §1
# Kidney [38] = test: Biodistribution in ddY mouse kidney assessed as radioactivity at 0.5 uCi, iv after 2 mins; assay type: ADME, organism-based; details: in vivo; in short: as §1
Drug uptake (Spleen [1]),Drug uptake (Pancreas [2]),Drug uptake (Brain [4]),Drug uptake (Kidney [5]),Drug uptake (Liver [7]),Drug uptake (Blood [8]),Drug uptake (Intestine [9]),Drug uptake (Pancreas [10]),Drug uptake (Liver [12]),Drug uptake (Spleen [13]),Drug uptake (Stomach [14]),Drug uptake (Heart [15]),Drug uptake (Heart [16]),Drug uptake (Intestine [17]),Drug uptake (Blood [18]),Kd [20],Drug uptake (Heart [23]),Drug uptake (Kidney [25]),Drug uptake (Stomach [26]),logD [28],SMILES,also measured
3.64 % ID/g,3.07 % ID/g,4.88 % ID/g,4.91 % ID/g,13.23 % ID/g,2.56 % ID/g,2.84 % ID/g,6.58 % ID/g,10.27 % ID/g,4.23 % ID/g,1.24 %ID,3.78 % ID/g,2.43 % ID/g,5.51 % ID/g,2.44 % ID/g,32 nM,8.4 % ID/g,6.99 % ID/g,2.17 %ID,1.65,Nc1ccc(/C=C/c2cc(=O)c3cc([125I])ccc3o2)cc1,Drug uptake (Liver [3]): 8.16 % ID/g; Drug uptake (Blood [6]): 2.27 % ID/g; Drug uptake (Heart [11]): 1.64 % ID/g; Drug uptake (Kidney [19]): 3.76 % ID/g; Drug uptake (Intestine [21]): 16.08 % ID/g; Drug uptake (Stomach [22]): 3.29 %ID; Drug uptake (Brain [24]; 1 h): 1.62 % ID/g; Drug uptake (Pancreas [27]): 1.11 % ID/g; Drug uptake (Spleen [29]): 2.16 % ID/g; Drug uptake (Intestine [30]): 11.71 % ID/g; Drug uptake (Stomach [31]): 1.81 %ID; Drug uptake (Liver [32]): 14.49 % ID/g; Drug uptake (Blood [33]): 2.34 % ID/g; Drug uptake (Brain [34]): 4.4 % ID/g; Drug uptake (Spleen [35]): 2.92 % ID/g; Drug uptake (Brain [36]): 2.78 % ID/g; Drug uptake (Pancreas [37]): 5.18 % ID/g; Drug uptake (Kidney [38]): 11.94 % ID/g
4.42 % ID/g,2.25 % ID/g,2.84 % ID/g,5.48 % ID/g,14.55 % ID/g,2.19 % ID/g,2.59 % ID/g,4.92 % ID/g,11.13 % ID/g,3.88 % ID/g,1 %ID,3.31 % ID/g,2.09 % ID/g,8.55 % ID/g,2.44 % ID/g,17.5 nM,6.92 % ID/g,7.05 % ID/g,2.01 %ID,2.15,CNc1ccc(/C=C/c2cc(=O)c3cc([125I])ccc3o2)cc1,Drug uptake (Liver [3]): 7.82 % ID/g; Drug uptake (Blood [6]): 1.79 % ID/g; Drug uptake (Heart [11]): 1.47 % ID/g; Drug uptake (Kidney [19]): 3.52 % ID/g; Drug uptake (Intestine [21]): 19.16 % ID/g; Drug uptake (Stomach [22]): 1.9 %ID; Drug uptake (Brain [24]; 1 h): 0.99 % ID/g; Drug uptake (Pancreas [27]): 1.32 % ID/g; Drug uptake (Spleen [29]): 1.51 % ID/g; Drug uptake (Intestine [30]): 16.72 % ID/g; Drug uptake (Stomach [31]): 1.89 %ID; Drug uptake (Liver [32]): 14.41 % ID/g; Drug uptake (Blood [33]): 3.21 % ID/g; Drug uptake (Brain [34]): 2.96 % ID/g; Drug uptake (Spleen [35]): 2.66 % ID/g; Drug uptake (Brain [36]): 1.86 % ID/g; Drug uptake (Pancreas [37]): 3.56 % ID/g; Drug uptake (Kidney [38]): 10.41 % ID/g
2.01 % ID/g,1.34 % ID/g,1.14 % ID/g,3.69 % ID/g,11.17 % ID/g,1.13 % ID/g,1.45 % ID/g,3.02 % ID/g,7.72 % ID/g,2.43 % ID/g,0.7 %ID,1.75 % ID/g,1.27 % ID/g,4.95 % ID/g,1.44 % ID/g,8.7 nM,6.25 % ID/g,4.51 % ID/g,1.23 %ID,2.65,CN(C)c1ccc(/C=C/c2cc(=O)c3cc([125I])ccc3o2)cc1,Drug uptake (Intestine [30]): 12.68 % ID/g; Drug uptake (Stomach [31]): 1.14 %ID; Drug uptake (Liver [32]): 10.15 % ID/g; Drug uptake (Blood [33]): 2.62 % ID/g; Drug uptake (Brain [34]): 1.76 % ID/g; Drug uptake (Spleen [35]): 1.38 % ID/g; Drug uptake (Brain [36]): 1.37 % ID/g; Drug uptake (Pancreas [37]): 2.73 % ID/g; Drug uptake (Kidney [38]): 6.7 % ID/g
,,2.88%,,,,,,,,,,,,,,,,,,CN(C)c1ccc(-c2cn3cc([125I])ccc3n2)cc1,"Ki [20]: […]; Drug uptake (Brain [24]; 30 min, in the assay text read “after 30 mins” for “after 60 mins”): 0.26 % ID/g"
